Measurements pooled from the literature.
Compare with care: the assays were run in different laboratories.
pH: 7.4

Cc1ccc2[nH]c(=S)n(Cc3cccnc3)c(=O)c2c1
logD (shake flask; aqueous buffer): 2.88

O=C1NC2(CCC2)C(=O)N1c1ccc(F)c(C(F)(F)F)c1
chromatographic logD (HPLC): 3

CCCCCC(=O)N[C@H]1[C@H]([C@H](O)[C@H](O)CO)OC(C(=O)O)=C[C@@H]1O
logD (shake flask; aqueous buffer; 2 h): -0.92

CC1(C)NC(=O)N(c2ccc(F)c(C(F)(F)F)c2F)C1=O
chromatographic logD (HPLC): 2.7

c1cc(-c2ccc3ncnc(Nc4ncco4)c3c2)cc(N2C[C@H]3C[C@@H]2CO3)c1
logD (shake flask; aqueous buffer): 3.5

COc1cc(C(=O)c2nc(-c3cccc4[nH]ccc34)c[nH]2)cc(OC)c1OC
logD: 3.69

CCCCCc1cn([C@H]2[C@H]([C@H](O)[C@H](O)CO)OC(C(=O)O)=C[C@@H]2O)nn1
logD (shake flask; aqueous buffer; 2 h): -0.3

O=c1c2cc(Cl)ccc2[nH]c(=S)n1Cc1cccnc1
logD (shake flask; aqueous buffer): 3.16
